{"source": "ChEMBL document CHEMBL4627281", "about": "“A small molecule inhibitor of PCSK9 that antagonizes LDL receptor binding via interaction with a cryptic PCSK9 binding groove” (Bioorg Med Chem, 2020)", "key": {"[1]": {"target": "Proprotein convertase subtilisin/kexin type 9 (Homo sapiens) (UniProt Q8NBP7)", "sequence (Q8NBP7 31-152 limits assumed)": "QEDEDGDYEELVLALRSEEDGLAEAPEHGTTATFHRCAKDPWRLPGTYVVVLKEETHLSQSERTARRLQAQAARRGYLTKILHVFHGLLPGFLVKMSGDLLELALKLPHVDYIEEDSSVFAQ", "sequence (Q8NBP7 153-692 limits assumed)": "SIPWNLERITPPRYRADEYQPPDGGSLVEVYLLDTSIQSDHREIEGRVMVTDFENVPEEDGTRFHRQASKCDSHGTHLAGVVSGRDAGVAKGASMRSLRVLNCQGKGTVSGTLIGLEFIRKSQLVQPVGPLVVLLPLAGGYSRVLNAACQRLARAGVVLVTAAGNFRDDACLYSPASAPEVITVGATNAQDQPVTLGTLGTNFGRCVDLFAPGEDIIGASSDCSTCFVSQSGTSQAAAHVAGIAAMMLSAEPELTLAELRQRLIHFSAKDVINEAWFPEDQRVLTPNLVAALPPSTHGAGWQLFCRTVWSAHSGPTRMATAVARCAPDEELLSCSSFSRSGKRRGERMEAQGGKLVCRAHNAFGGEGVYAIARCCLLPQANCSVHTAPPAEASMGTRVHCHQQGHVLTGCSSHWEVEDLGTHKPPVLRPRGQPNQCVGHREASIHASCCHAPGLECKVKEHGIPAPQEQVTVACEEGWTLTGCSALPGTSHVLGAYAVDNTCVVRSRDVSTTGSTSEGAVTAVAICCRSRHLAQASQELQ", "experiment": "Binding affinity to biotinylated recombinant human PCSK9 at 0.8 to 1.6 uM incubated for 2 mins followed by further incubation for 10 mins by biolayer interferometry", "method_in_brief": "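Biolayer interferometry: biotinylated PCSK9 (27 µg/mL) loaded onto a Super Streptavidin biosensor and blocked with biocytin. Compound (0.2–25.6 µM) associated for 2 min, then dissociated for 10 min. Background signal subtracted to remove non-specific binding.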"}, "PCSK9/LDLR": {"target": "PCSK9/LDLR (Homo sapiens, UniProt Q8NBP7)", "sequence (Q8NBP7 31-152 limits assumed)": "as the sequence (Q8NBP7 31-152 limits assumed) above", "sequence (Q8NBP7 153-692 limits assumed)": "as the sequence (Q8NBP7 153-692 limits assumed) above", "sequence (P01130 22-860 partner limits assumed)": "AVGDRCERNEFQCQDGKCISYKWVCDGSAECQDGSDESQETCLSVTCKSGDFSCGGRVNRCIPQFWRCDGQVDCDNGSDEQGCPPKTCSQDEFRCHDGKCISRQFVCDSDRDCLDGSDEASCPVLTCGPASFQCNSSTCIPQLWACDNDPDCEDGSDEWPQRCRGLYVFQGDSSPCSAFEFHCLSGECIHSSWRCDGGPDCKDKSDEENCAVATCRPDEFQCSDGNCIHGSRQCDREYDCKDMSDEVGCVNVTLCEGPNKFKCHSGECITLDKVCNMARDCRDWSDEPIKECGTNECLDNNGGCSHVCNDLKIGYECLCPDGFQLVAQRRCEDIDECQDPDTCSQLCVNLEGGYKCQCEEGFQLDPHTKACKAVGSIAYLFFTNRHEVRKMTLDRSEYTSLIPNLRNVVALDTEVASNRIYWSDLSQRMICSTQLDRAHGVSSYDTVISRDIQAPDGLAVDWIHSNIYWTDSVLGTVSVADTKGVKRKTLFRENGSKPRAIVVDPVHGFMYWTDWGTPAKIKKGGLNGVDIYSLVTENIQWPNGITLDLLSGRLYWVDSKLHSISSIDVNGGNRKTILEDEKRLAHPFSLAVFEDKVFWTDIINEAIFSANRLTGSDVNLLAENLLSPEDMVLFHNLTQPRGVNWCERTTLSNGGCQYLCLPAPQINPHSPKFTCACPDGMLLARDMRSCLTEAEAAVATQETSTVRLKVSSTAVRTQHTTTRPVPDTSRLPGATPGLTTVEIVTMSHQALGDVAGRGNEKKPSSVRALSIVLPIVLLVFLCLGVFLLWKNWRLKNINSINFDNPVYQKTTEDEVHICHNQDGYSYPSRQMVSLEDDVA", "experiment": "Inhibition of recombinant human His-tagged PCSK9 interaction with recombinant LDLR AB domain (unknown origin) measured after 3 hrs by horseradish peroxidase-coupled TMB substrate based spectrophotometry", "format": "protein assay", "method_in_brief": "(§1)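 ELISA plates pre-coated with LDLR-EGF-AB domain. Compounds serially diluted from 10 mM DMSO stocks in reaction buffer, with 7 ng His-tagged human PCSK9 added, 3 h at room temperature with shaking. Binding detected with biotinylated anti-His antibody (1 h), then HRP-streptavidin (20 min), then substrate (15 min); absorbance read at 450/540 nm. IC50 taken from the % inhibition curve.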"}, "[2]": {"target": "Mast/stem cell growth factor receptor Kit (Homo sapiens, UniProt P10721)", "sequence (P10721 whole entry)": "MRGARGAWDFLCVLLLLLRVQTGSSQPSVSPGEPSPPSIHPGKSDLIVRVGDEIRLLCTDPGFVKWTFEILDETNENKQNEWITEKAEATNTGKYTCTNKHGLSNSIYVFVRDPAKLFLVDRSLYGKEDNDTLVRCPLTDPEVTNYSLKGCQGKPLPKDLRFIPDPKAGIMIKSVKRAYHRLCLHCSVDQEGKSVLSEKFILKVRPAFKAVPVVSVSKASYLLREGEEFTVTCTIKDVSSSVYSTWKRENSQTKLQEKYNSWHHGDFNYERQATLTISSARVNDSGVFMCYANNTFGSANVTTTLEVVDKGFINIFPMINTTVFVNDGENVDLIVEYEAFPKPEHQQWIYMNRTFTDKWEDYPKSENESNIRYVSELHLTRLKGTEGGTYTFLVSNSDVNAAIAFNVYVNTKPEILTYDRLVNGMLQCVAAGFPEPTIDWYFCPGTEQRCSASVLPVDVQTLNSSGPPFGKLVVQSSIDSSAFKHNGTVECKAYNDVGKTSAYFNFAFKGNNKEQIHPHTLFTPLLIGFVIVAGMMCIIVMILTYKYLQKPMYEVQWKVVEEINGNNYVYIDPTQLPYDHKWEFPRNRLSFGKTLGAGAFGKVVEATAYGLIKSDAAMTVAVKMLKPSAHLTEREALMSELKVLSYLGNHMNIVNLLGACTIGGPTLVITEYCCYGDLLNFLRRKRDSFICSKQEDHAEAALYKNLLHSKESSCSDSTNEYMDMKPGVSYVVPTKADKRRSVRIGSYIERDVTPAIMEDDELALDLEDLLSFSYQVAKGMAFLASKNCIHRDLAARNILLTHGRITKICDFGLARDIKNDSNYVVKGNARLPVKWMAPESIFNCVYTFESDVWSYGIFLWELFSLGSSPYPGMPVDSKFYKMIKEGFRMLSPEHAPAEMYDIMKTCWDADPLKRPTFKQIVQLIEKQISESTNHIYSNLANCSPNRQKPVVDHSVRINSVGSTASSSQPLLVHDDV", "experiment": "Inhibition of recombinant human N-terminal GST-tagged c-Kit (544 to end residues) expressed in baculovirus infected Sf21 insect cells using FAM-labelled P22 peptide as substrate preincubated for 10 mins followed by substrate addition and measured after 1 hr in presence of ATP by fluorescence assay"}, "[3]": {"target": "Tyrosine-protein kinase ABL1 (Homo sapiens, UniProt P00519)", "experiment": "(§2) Inhibition of recombinant human N-terminal His-tagged Abl (2 to 1130 residues) expressed in baculovirus expression system using FAM-labelled P2 peptide as substrate preincubated for 10 mins followed by substrate addition and measured after 1 hr in presence of ATP by fluorescence assay"}, "[4]": {"target": "Platelet-derived growth factor receptor beta (Homo sapiens, UniProt P09619)", "sequence (P09619 whole entry, the tested form may be a part)": "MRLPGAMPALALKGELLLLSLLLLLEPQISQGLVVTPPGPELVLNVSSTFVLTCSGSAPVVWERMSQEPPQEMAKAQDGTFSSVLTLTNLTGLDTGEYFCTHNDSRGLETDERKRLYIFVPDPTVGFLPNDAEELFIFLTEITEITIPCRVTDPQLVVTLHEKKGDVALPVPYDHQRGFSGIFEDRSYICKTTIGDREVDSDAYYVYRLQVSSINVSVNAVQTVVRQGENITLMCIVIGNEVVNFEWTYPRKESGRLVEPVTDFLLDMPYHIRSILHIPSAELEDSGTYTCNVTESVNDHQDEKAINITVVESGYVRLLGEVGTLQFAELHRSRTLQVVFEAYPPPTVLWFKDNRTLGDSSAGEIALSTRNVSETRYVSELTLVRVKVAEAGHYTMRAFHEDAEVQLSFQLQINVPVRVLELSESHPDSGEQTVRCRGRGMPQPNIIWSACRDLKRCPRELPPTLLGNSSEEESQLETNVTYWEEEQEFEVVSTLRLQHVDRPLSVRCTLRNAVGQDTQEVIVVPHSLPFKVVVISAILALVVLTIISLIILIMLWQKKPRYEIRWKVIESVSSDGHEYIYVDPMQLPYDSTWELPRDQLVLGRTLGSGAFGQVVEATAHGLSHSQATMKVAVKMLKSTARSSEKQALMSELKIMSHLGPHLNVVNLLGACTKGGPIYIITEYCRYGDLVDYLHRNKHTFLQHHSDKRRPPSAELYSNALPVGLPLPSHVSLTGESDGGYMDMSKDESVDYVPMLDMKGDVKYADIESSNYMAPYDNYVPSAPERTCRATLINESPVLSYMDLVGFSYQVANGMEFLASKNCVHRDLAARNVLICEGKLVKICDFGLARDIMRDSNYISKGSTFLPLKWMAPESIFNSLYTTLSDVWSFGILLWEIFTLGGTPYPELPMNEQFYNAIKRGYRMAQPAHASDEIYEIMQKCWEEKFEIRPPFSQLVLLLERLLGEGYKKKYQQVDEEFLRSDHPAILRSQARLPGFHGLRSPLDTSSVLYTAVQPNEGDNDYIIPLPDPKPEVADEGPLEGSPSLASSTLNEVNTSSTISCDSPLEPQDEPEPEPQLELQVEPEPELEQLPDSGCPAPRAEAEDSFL", "experiment": "as §2, with “GST-tagged PDGFRbeta cytoplasmic domain (557” for “His-tagged Abl (2”, “1106” for “1130”, “P22” for “P2”"}, "[5]": {"test_system": "PCSK9/LDLR (Homo sapiens), Q8NBP7+P01130 [D374Y]", "experiment": "Inhibition of PCSK9 D374Y mutant (unknown origin) and LDLR protein-protein interaction in human PBMC assessed as increase in LDLR expression on lymphocyte surface at 0.1 to 0.4 uM measured after 4 hrs by flow cytometry analysis", "format": "cell-based", "method_in_brief": "(§3)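 PBMCs from healthy donors, frozen and then thawed, plated at 2 × 10^5 per well in RPMI with 10 mM HEPES, 1 mM pyruvate and 0.5% FCS for 2 h at 37 °C. Treated 4 h with or without 600 ng/mL PCSK9-D374Y plus compound. Cells stained 20 min at room temperature with APC-conjugated anti-LDLR; at least 5 × 10^3 gated lymphocytes read by flow cytometry. Values as % of PCSK9-free vehicle; triplicates, t test.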"}, "[6]": {"test_system": "PCSK9/LDLR (Homo sapiens), Q8NBP7+P01130 [D374Y]", "experiment": "Inhibition of PCSK9 D374Y mutant (unknown origin) and LDLR protein-protein interaction expressed in human PBMCs assessed as increase in LDLR expression on lymphocyte surface at 1 to 10 uM measured after 4 hrs by flow cytometry analysis", "method_in_brief": "as §3"}, "[7]": {"experiment": "AUCinfinity in CD1 mouse at 0.4 mg/kg, iv administered as cassette dose measured upto 24 hrs by LC-MS/MS analysis", "format": "ADME, organism-based", "design": "dose 0.4 mg/kg, route intravenous, time infinity", "settings": "in vivo", "method_in_brief": "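Male CD1 mice (second cassette 28–29 g, 7–8 weeks) given one IV 5-in-1 cassette at 0.4 mg/kg per compound in 5% DMAC/5% Solutol HS15/90% saline. Blood (~20 µL) into K2EDTA from the facial vein at 0.083–24 h, terminal bleed by cardiac puncture under isoflurane. Blood diluted with deionised water, stored at −80 °C, analysed by positive-ESI mass spectrometry.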"}, "[8]": {"experiment": "Tmax in C57BL/6 mouse at 20 mg/kg, po administered as single dose measured upto 24 hrs by LC-MS/MS analysis", "format": "ADME, organism-based", "settings": "in vivo", "method_in_brief": "(§4)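 Male C57BL/6 mice, single dose: IV 5 mg/kg in 85% saline/10% Solutol HS15/5% DMSO; SC 20 mg/kg in same vehicle; PO 20 mg/kg in 1% methylcellulose in water. About 110 µL blood taken into K2EDTA by retro-orbital puncture (terminal bleed by cardiac puncture under isoflurane) at 0.033–24 h. Plasma spun at 2000 g, 5 min, 4 °C, stored near −70 °C; n = 3 per route.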"}, "[9]": {"experiment": "Cmax in C57BL/6 mouse at 20 mg/kg, sc administered as single dose measured upto 24 hrs by LC-MS/MS analysis", "format": "ADME, organism-based", "design": "dose 20 mg/kg, route subcutaneous", "settings": "in vivo", "method_in_brief": "as §4"}, "[10]": {"experiment": "AUClast in C57BL/6 mouse at 5 mg/kg, iv administered as single dose measured upto 24 hrs by LC-MS/MS analysis", "format": "ADME, organism-based", "design": "dose 5 mg/kg, time < 24 hr, route intravenous", "settings": "in vivo", "method_in_brief": "as §4"}, "[11]": {"experiment": "AUCinfinity in C57BL/6 mouse at 20 mg/kg, sc administered as single dose measured upto 24 hrs by LC-MS/MS analysis", "format": "ADME, organism-based", "design": "dose 20 mg/kg, time infinity, route subcutaneous", "settings": "in vivo", "method_in_brief": "as §4"}, "[12]": {"experiment": "Mean residence time ( 0 to infinity) in C57BL/6 mouse at 5 mg/kg, iv administered as single dose measured upto 24 hrs by LC-MS/MS analysis", "format": "ADME, organism-based", "settings": "in vivo", "method_in_brief": "as §4"}, "[13]": {"experiment": "Bioavailability in C57BL/6 mouse at 20 mg/kg, sc administered as single dose measured upto 24 hrs by LC-MS/MS analysis", "format": "ADME, organism-based", "settings": "in vivo", "method_in_brief": "as §4"}, "[14]": {"experiment": "Oral bioavailability in C57BL/6 mouse at 20 mg/kg administered as single dose measured upto 24 hrs by LC-MS/MS analysis", "format": "ADME, organism-based", "settings": "in vivo", "method_in_brief": "as §4"}, "Mus musculus [15]": {"test_system": "Mus musculus", "experiment": "Antihyperlipidemic activity in C57BL/6 mouse assessed as decrease in total cholesterol level at 3.28 mg/kg/day, sc administered daily for 14 days and measured on day 15 by colorimetric method", "format": "functional, organism-based", "method_in_brief": "(§5)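 Female C57BL/6 wild-type or PCSK9−/− mice (8–16 weeks), acclimatised 7 days, 5 per group, dosed SC daily for 14 days at 3.28 or 16.4 mg/kg/day in 5% DMSO/95% saline, or vehicle alone. Blood taken into EDTA on days 0, 5, 10 and 15; plasma from 2500 g spin, stored at −20 °C. Total cholesterol and triglycerides read by colorimetric kits, PCSK9 by mouse ELISA; unpaired two-tailed t test against vehicle.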"}, "Mus musculus [16]": {"test_system": "Mus musculus", "experiment": "Effect on total triglyceride level in C57BL/6 mouse at 3.28 to 16.4 mg/kg/day, sc administered daily for 14 days and measured on day 15 by colorimetric method", "format": "ADME, organism-based", "settings": "in vivo, 336 h", "method_in_brief": "as §5"}, "Mus musculus [17]": {"test_system": "Mus musculus", "experiment": "Up regulation of PCSK9 expression in C57BL/6 mouse at 16.4 mg/kg/day, sc administered daily for 10 days measured post last dose by ELISA", "format": "functional, organism-based", "settings": "in the assay text read “for 14 days” for “for 10 days”", "method_in_brief": "as §5"}, "[18]": {"target": "PCSK9/LDLR (Homo sapiens) (UniProt Q8NBP7+P01130)", "sequence (P01130 22-860 partner limits assumed)": "as the sequence (P01130 22-860 partner limits assumed) above", "sequence (Q8NBP7 31-152 limits assumed)": "as the sequence (Q8NBP7 31-152 limits assumed) above", "sequence (Q8NBP7 153-692 limits assumed)": "as the sequence (Q8NBP7 153-692 limits assumed) above", "experiment": "Inhibition of recombinant human His-tagged PCSK9 interaction with recombinant LDLR AB domain (unknown origin) at higher concentration measured after 3 hrs by horseradish peroxidase-coupled TMB substrate based spectrophotometry relative to control", "format": "protein assay", "method_in_brief": "as §1"}}, "note": "The source made the active and inactive calls. The calls are words filed in the database; no cut-off is given here.", "data": [{"smiles": "Cc1cn(-c2cc(CN3CCC[C@H](N)C3)cc(NC(=O)c3ccc(C)c(Oc4ccccc4)c3)c2)cn1", "values": [{"measurement": "Activity", "setting": "[1]", "result": "Active"}, {"measurement": "IC50", "setting": "PCSK9/LDLR", "result": 0.537, "unit": "µM"}, {"measurement": "IC50", "setting": "[2]", "result": "> 10", "unit": "µM"}, {"measurement": "IC50", "setting": "[3]", "result": "> 10", "unit": "µM"}, {"measurement": "IC50", "setting": "[4]", "result": "> 10", "unit": "µM"}, {"measurement": "inhibition", "setting": "[5]", "result": "inactive"}, {"measurement": "inhibition", "setting": "[6]", "result": "Active"}, {"measurement": "AUC(0-inf)", "setting": "[7]", "result": 1470, "unit": "ng·h/mL"}, {"measurement": "Tmax", "setting": "[8]", "result": 2, "unit": "h"}, {"measurement": "Cmax", "setting": "[9]", "result": 2210, "unit": "ng/mL"}, {"measurement": "AUC(0-t) at 24 h", "setting": "[10]", "result": 4380, "unit": "ng·h/mL"}, {"measurement": "AUC(0-inf)", "setting": "[11]", "result": 16800, "unit": "ng·h/mL"}, {"measurement": "MRT inf", "setting": "[12]", "result": 3.56, "unit": "h"}, {"measurement": "bioavailability", "setting": "[13]", "result": 91.3, "unit": "%"}, {"measurement": "bioavailability", "setting": "[14]", "result": 0.527, "unit": "%"}, {"measurement": "Activity", "setting": "Mus musculus [15]", "result": "inactive"}, {"measurement": "Activity", "setting": "Mus musculus [16]", "result": "Non-Toxic"}, {"measurement": "Activity", "setting": "Mus musculus [17]", "result": "Active"}, {"measurement": "Imax", "setting": "[18]", "result": 57, "unit": "%"}]}]}
